This is one part of a sample in which hits are shown more often than they occur.
T cruzi HTS = blocks T. cruzi growth inside host cells; intracellular Trypanosoma cruzi in host cells, plate reader; activity score (inhibition), % at 5.01 µM; 22,000 compounds, 4.9% hits; in the data active = activity score above about 55%;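 also: parasites and compound incubated about four days before reading; 0% = median of neutral control wells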
A1 apoptosis 2 = blocks A1, raising caspase activity; MEF A1-2A-BIM cells, caspase-Glo luminescence, 3 h; percent of clofoctol response, DMSO zero; caspase activation, % (concentration not given with the values); 24,000 tested, under 10 active; AID 2465; in the data active = caspase activation above about 5.9%
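Test system – A1-2A-BIM-expressing MEF cells · Input – 2500 cells/well · Medium – RPMI-1640 growth medium with 10% FBS · Compound dosing – 50 nL pinned compound · Timing – 3 h compound exposure at 37 °C · Technique – Caspase-Glo luminescence (DEVD substrate) · Evaluation – Caspase-3/7 activity from luminescence increase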
INS-1E ATP HTS = rescue of cytokine-induced death in INS-1E beta cells; 20,000 compounds, 0.1% hits; protection from cytokine-induced ATP loss, % at 10 µM; INS-1E cytokine-induced death, ATP luminescence, 48 h; normalised: neutral wells 0, positive control 100;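 active = mean replicate protection from cytokine-induced ATP loss at least 50% and at least 75% of replicates each reaching 50%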
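Material: INS-1E rat cells; Quantity: 8000 cells/well; Buffer or medium: phenol-red-free RPMI with 5% fetal bovine serum; Probe or stimulus: cytokine cocktail of IFN-γ, TNF-α and IL-1β; Compound dosing: single test concentration per compound, delivered by pin transfer; Incubation: 48 h co-treatment, 10 min post-lysis read; Signal: CellTiter-Glo luminescence.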
The depositor's hits bear a star; ? = inconclusive; · = no result given.

SMILES | T cruzi HTS | A1 apoptosis 2 | INS-1E ATP HTS
Cc1ccc(S(=O)(=O)Nc2cccc3c2O[C@@H](CN(C)Cc2ccc(Cl)c(Cl)c2)[C@H](C)CN([C@@H](C)CO)C3=O)cc1 | 12.6 | -0.1 | 7.2
C[C@H]1CN([C@@H](C)CO)C(=O)c2cccc(NC(=O)c3nc4ccccc4s3)c2O[C@@H]1CN(C)Cc1ccccc1 | 51.2 | · | -34.0
COc1ccc(NC(=O)Nc2cccc3c2O[C@H](CN(C)Cc2ccc(C(=O)Nc4ccccc4N)cc2)[C@@H](C)CN([C@@H](C)CO)C3=O)cc1 | 55.5* | · | 24.4
Cc1ccc(S(=O)(=O)N(C)C[C@H]2Oc3c(NC(=O)Nc4ccc(C(F)(F)F)cc4)cccc3C(=O)N([C@H](C)CO)C[C@@H]2C)cc1 | 26.6 | · | -13.8
C[C@@H]1CCCCO[C@H](CN(C)C(=O)Nc2ccc(C(F)(F)F)cc2)[C@@H](C)CN([C@@H](C)CO)C(=O)c2cc(NC(=O)Cc3ccccc3)ccc2O1 | · | -1.2 | ·
COc1ccc(S(=O)(=O)Nc2ccc3c(c2)C(=O)N([C@@H](C)CO)C[C@H](C)[C@@H](CN(C)Cc2ccc(Cl)c(Cl)c2)OCCCC[C@@H](C)O3)cc1 | · | 0.0 | ·
Cc1ccc(S(=O)(=O)Nc2cccc3c2O[C@@H](CN(C)Cc2ccc(C(=O)Nc4ccccc4N)cc2)[C@H](C)CN([C@@H](C)CO)C3=O)cc1 | 55.4* | · | -5.7
C[C@H](CO)N1C[C@H](C)[C@H](CN(C)S(=O)(=O)c2ccc(F)cc2)Oc2ncc(C#Cc3ccc(C(F)(F)F)cc3)cc2C1=O | 85.4* | -0.9 | ·
COc1ccc(CN(C)C[C@H]2Oc3c(NC(=O)Nc4c(C)noc4C)cccc3C(=O)N([C@H](C)CO)C[C@@H]2C)cc1 | -9.2 | 0.0 | 7.4
O=C(CCCCCCC(=O)N/N=C/c1ccccc1)NO | · | 0.5 | ·
COc1ccc(CN(C)C[C@@H]2Oc3ccc(NC(=O)Nc4ccccc4)cc3CC(=O)N([C@@H](C)CO)C[C@H]2C)cc1 | · | 0.2 | ·
C[C@@H]1CN([C@H](C)CO)C(=O)Cc2cc(NS(C)(=O)=O)ccc2O[C@@H]1CN(C)Cc1ccc(-c2ccccc2)cc1 | -38.4 | 1.2 | -6.7
C[C@@H]1CN([C@@H](C)CO)C(=O)c2cc(N(C)C)ccc2O[C@H]1CN(C)Cc1ccc(-c2ccccc2)cc1 | 23.1 | -0.5 | -7.9
C[C@H]1CN([C@@H](C)CO)C(=O)c2cc(NC(=O)Nc3ccc(C(F)(F)F)cc3)ccc2O[C@@H]1CN(C)Cc1ccc(C(F)(F)F)cc1 | 71.9* | ? | ·
C[C@@H]1CN([C@@H](C)CO)C(=O)c2cc(NC(=O)Nc3cccc4ccccc34)ccc2O[C@@H]1CN(C)Cc1ccc(C(=O)Nc2ccccc2N)cc1 | 24.8 | · | -2.6
C[C@@H]1CN([C@H](C)CO)C(=O)c2cccc(NC(=O)c3nc4ccccc4s3)c2O[C@H]1CN(C)C(=O)Nc1ccc(F)cc1 | -20.7 | 0.3 | 6.2
C[C@@H]1CN([C@H](C)CO)C(=O)c2cc(NC(=O)c3ccncc3)ccc2O[C@H]1CN(C)S(=O)(=O)c1cccs1 | -9.2 | -2.0 | ·
C[C@@H]1CN([C@H](C)CO)C(=O)CCCn2nncc2CO[C@@H]1CN(C)Cc1ccc(-c2ccccc2)cc1 | 60.0* | · | ·
C[C@@H]1CN([C@H](C)CO)C(=O)c2cccc(NC(=O)c3nc4ccccc4s3)c2O[C@H]1CN(C)S(=O)(=O)c1ccccc1 | 28.1 | · | -10.9
C[C@H]1CN([C@@H](C)CO)C(=O)c2cccc(NC(=O)CCCCCC(=O)Nc3ccccc3N)c2O[C@@H]1CN(C)C(=O)Nc1cccc2ccccc12 | -0.9 | 0.5 | -3.1
CC(C)NC(=O)N(C)C[C@@H]1Oc2ccc(N(C)C)cc2CC(=O)N([C@H](C)CO)C[C@H]1C | -13.9 | -0.7 | 12.6
C[C@H](CO)N1C[C@H](C)[C@H](CN(C)C(=O)NC2CCCCC2)OCCCC[C@H](C)Oc2ccc(NS(=O)(=O)c3cccs3)cc2C1=O | · | 0.4 | ·
C[C@H]1CCCCO[C@@H](CN(C)C(=O)Nc2ccc(C(F)(F)F)cc2)[C@@H](C)CN([C@@H](C)CO)C(=O)c2cc(NC(=O)Nc3ccc(F)cc3)ccc2O1 | · | -0.4 | ·
C[C@@H]1CN([C@H](C)CO)C(=O)Cc2cc(NC(=O)Nc3ccc4c(c3)OCO4)ccc2O[C@H]1CN(C)Cc1ccc(-c2ccccc2)cc1 | 71.6* | · | -34.6
C[C@H](CO)N1C[C@H](C)[C@H](CN(C)Cc2ccc(C(=O)Nc3ccccc3N)cc2)Oc2ccc(NS(=O)(=O)c3ccc(Cl)cc3)cc2CC1=O | 59.9* | · | 40.6
SMILES | T cruzi HTS | A1 apoptosis 2 | INS-1E ATP HTS
C[C@H](CO)N1C[C@H](C)[C@H](CN(C)Cc2ccc(C(=O)O)cc2)Oc2ccc(NC(=O)Nc3cccc4ccccc34)cc2CC1=O | 1.9 | -0.3 | 4.6
C[C@H]1CN([C@@H](C)CO)C(=O)c2cccc(NC(=O)c3nc4ccccc4s3)c2O[C@@H]1CN(C)C(=O)Nc1ccc(C(F)(F)F)cc1 | 74.5* | · | -11.9
C[C@@H]1CN([C@@H](C)CO)C(=O)c2cc(NS(=O)(=O)c3ccc(Cl)cc3)ccc2O[C@@H]1CN(C)Cc1ccc(-c2ccccc2)cc1 | 69.1* | 0.5 | -52.5
C[C@@H]1CN([C@@H](C)CO)C(=O)c2cc(NC(=O)Cn3cnnn3)ccc2O[C@H]1CN(C)Cc1ccc(Oc2ccccc2)cc1 | -18.4 | -1.3 | -0.6
COc1ccc(CN(C)C[C@@H]2Oc3ccc(NC(=O)NC4CCCCC4)cc3C(=O)N([C@@H](C)CO)C[C@H]2C)cc1 | -9.5 | 0.9 | 1.7
C[C@@H]1CN([C@@H](C)CO)C(=O)Cc2cc(NC(=O)Nc3ccc(C(F)(F)F)cc3)ccc2O[C@@H]1CN(C)Cc1ccc(-c2ccccc2)cc1 | 67.3* | 1.3 | -2.2
C[C@@H]1CN([C@@H](C)CO)C(=O)c2cccc(NC(=O)c3nc4ccccc4s3)c2O[C@H]1CN(C)Cc1ccc(C(F)(F)F)cc1 | 64.1* | 2.3 | -55.4
CC(C)NC(=O)N(C)C[C@H]1Oc2c(NS(=O)(=O)c3ccc(Cl)cc3)cccc2C(=O)N([C@H](C)CO)C[C@@H]1C | -0.7 | -1.2 | 17.5
Cc1cc(C(=O)Nc2cccc3c2O[C@H](CN(C)Cc2ccc(-c4ccccc4)cc2)[C@H](C)CN([C@@H](C)CO)C3=O)n(C)n1 | -26.1 | -0.1 | -22.9
Cc1ccc(S(=O)(=O)Nc2ccc3c(c2)CC(=O)N([C@@H](C)CO)C[C@@H](C)[C@@H](CN(C)S(=O)(=O)c2cccs2)O3)cc1 | 37.7 | · | -0.5
C[C@H]1CN([C@@H](C)CO)C(=O)c2cccc(NC(=O)c3ccc(-c4nccs4)cc3)c2O[C@H]1CN(C)Cc1ccc(Oc2ccccc2)cc1 | 40.6 | -1.9 | -23.6
C[C@@H]1CN([C@H](C)CO)C(=O)c2cccc(NC(=O)C3CC3)c2O[C@H]1CN(C)S(=O)(=O)c1ccc(Cl)cc1 | 9.4 | · | 0.3
Cc1ccc(S(=O)(=O)N(C)C[C@H]2Oc3ccc(NC(=O)Nc4ccc(C(F)(F)F)cc4)cc3CC(=O)N([C@H](C)CO)C[C@H]2C)cc1 | 64.0* | 0.0 | -4.6
COC(=O)CCCCCCC(=O)N/N=C/c1cc(Cl)cc(Cl)c1O | 19.8 | · | 16.8
C[C@@H]1CN([C@@H](C)CO)C(=O)Cc2cc(NC(=O)Nc3ccc(C(F)(F)F)cc3)ccc2O[C@@H]1CN(C)S(=O)(=O)c1ccccc1 | 75.3* | · | -11.2
C[C@H](CO)N1C[C@H](C)[C@H](CN(C)Cc2ccc(C(F)(F)F)cc2)Oc2ccc(NC(=O)Nc3cccc4ccccc34)cc2CC1=O | 79.3* | · | -38.5
C[C@@H]1CN([C@H](C)CO)C(=O)c2cccc(NC(=O)Nc3ccc(F)cc3)c2O[C@H]1CN(C)Cc1ccc(C(F)(F)F)cc1 | 31.4 | 0.6 | -31.0
C[C@@H]1CN([C@H](C)CO)C(=O)c2cc(NC(=O)c3ccncc3)ccc2O[C@@H]1CN(C)S(C)(=O)=O | -14.6 | · | 3.3
